# According to paper PMC8102310 (Cancer discovery, 2021):
# Like-named read-outs stand apart in the source and are kept apart here.
# Legend:
# [1] = test system: androgen-dependent and castration resistant prostate cancer cell lines; settings: ref [35], [54]; cited from earlier work
# [2] = test system: JQ1 resistant 22Rv1 cells; assay: Cell proliferation in JQ1 resistant cells; assay type: cell-based; settings: for resistance, resistant vs parental: JQ1 resistant 22Rv1 cells
# Method in brief: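 For resistance, 22Rv1 cells were cultured for 6 months in escalating BET inhibitor (30 nM up to 500 nM) or in 0.1% DMSO vehicle. Dose was raised only when morphology, viability and growth were good and after at least two passages at the prior dose. Parental (vehicle-cultured) and resistant cells were then compared for proliferation IC50.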
# 22Rv1 = assay: Cell proliferation; assay type: cell-based
# BRD4 bromodomain = BRD4 bromodomain (Homo sapiens, UniProt O60885); assay type: cell-based
# BRD2, 3, 4, 9 and WDR9 = assay: Bromoscan assay of 32 bromodomains; settings: at 1 μM; minimal binding
# 97 kinases = assay: Screen of 97 kinases; assay type: biochemical; settings: at 10 μM
# [3] = test system: 44 receptors, enzymes and ion channels; assay: Safety screen of 44 receptors, enzymes and ion channels; assay type: biochemical; settings: at 10 μM
# VCaP = assay: Cell proliferation; assay type: cell-based; settings: Homo sapiens, read-out: growth inhibition IC50
# LNCaP95 = assay: Cell proliferation; assay type: cell-based; settings: LNCaP-95, read-out: growth inhibition IC50
# [4] = test system: AR negative, hormone independent, cell lines; assay: Cell proliferation; assay type: cell-based; settings: read-out: growth inhibition IC50
# 22Rv1 cells [5] = assay: AR and C-MYC signaling; assay type: cell-based
# LNCaP95 cells = assay: AR and C-MYC signaling; assay type: cell-based
# 22Rv1 cells [6] = assay: Chromatin immunoprecipitation of CBP, p300 and AR-FL at AR binding sites; assay type: cell-based; settings: 500nM, 10nM dihydrotestosterone
# C4–2 cells = assay: as above; assay type: cell-based; settings: 500nM, 10nM dihydrotestosterone
# 22Rv1 mouse xenografts = assay: 22Rv1 mouse xenograft; assay type: in vivo
# CP50c PDX = assay: CP50c patient-derived xenograft; assay type: in vivo, mouse
# Method in brief: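 CP50c PDX was passaged twice in castrated mice, then fragments were grafted subcutaneously into castrated male NSG mice. Oral gavage dosing began at about 300–400 mm³, once daily, with 5% DMSO:95% methylcellulose (0.5% w/v) as vehicle or formulation. Volumes were taken every 2–3 days and grouped by 5-day intervals, n=6 per group. Growth was normalized to start, and time to 300% of starting volume served as the surrogate survival endpoint.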
# LNCaP-Bic mouse = LNCaP-Bic mouse xenograft; assay type: in vivo
# patients with mCRPC = assay: First in human phase I trial; assay type: in vivo
compound,measurement,setting,value
CNC(=O)Nc1ccc2c(c1)CC[C@@]21OC(=O)N(CC(=O)N(Cc2ccc(F)cc2)[C@@H](C)C(F)(F)F)C1=O [A-485],cell death,[1],induce cell death
CC1=NN(c2ccc(C(=O)O)cc2)C(=O)/C1=C\c1ccc(-c2cc(C)c(C)cc2[N+](=O)[O-])o1 [C646],cell death,[1],induce cell death
Cc1sc2c(c1C)C(c1ccc(Cl)cc1)=N[C@@H](CC(=O)Nc1ccc(O)cc1)c1nnc(C)n1-2 [OTX-015],"resistance, resistant vs parental",[2],> 100 fold
Cc1sc2c(c1C)C(c1ccc(Cl)cc1)=N[C@@H](CC(=O)OC(C)(C)C)c1nnc(C)n1-2 [JQ1],IC50,"22Rv1; read-out: IC50 in parental 22Rv1 cells, parental cells, vehicle cultured",60 nM
same,"resistance, resistant vs parental",[2],> 100 fold
same,IC50,"[2]; read-out: IC50 in JQ1 resistant 22Rv1 cells, resistant cells",7.3 µM
CO[C@H]1CC[C@H](n2c([C@@H]3CCCC(=O)N3c3ccc(F)c(F)c3)nc3cc(-c4c(C)noc4C)ccc32)CC1 [CCS1477],IC50,BRD4 bromodomain,1060 nM
same,"binding, % of control","BRD2, 3, 4, 9 and WDR9",14–33 % of control
same,biochemical inhibitory activity,97 kinases,no biochemical inhibitory activity
same,biochemical inhibitory activity in safety screen,[3],no biochemical inhibitory activity
same,IC50,VCaP,< 100 nM
same,IC50,"22Rv1; Homo sapiens, 22Rv1, read-out: growth inhibition IC50, 22Rv1",< 100 nM
same,IC50,"22Rv1; read-out: growth inhibition IC50, 22Rv1",96 nM
same,IC50,LNCaP95,< 100 nM
same,IC50,[4],> 1000 nM
same,sensitivity of JQ1 resistant 22Rv1 cells to treatment,[2]; compared with parental,more sensitive
same,C-MYC protein expression,22Rv1 cells [5]; 22Rv1,reduced
same,"expression of AR regulated genes (KLK2, KLK3 and TMPRSS2)",22Rv1 cells [5]; 48-hours,reduced
same,"expression of AR regulated genes (KLK2, KLK3 and TMPRSS2)",LNCaP95 cells; 48-hours,reduced
same,C-MYC protein expression,LNCaP95 cells; LNCaP95,reduced
same,"recruitment of CBP, p300 and AR-FL to AR binding sites",22Rv1 cells [6],"reduced the recruitment of CBP, p300 and AR-FL"
same,"recruitment of CBP, p300 and AR-FL to AR binding sites",C4–2 cells,"reduced the recruitment of CBP, p300 and AR-FL"
same,most effective tolerated dose,22Rv1 mouse xenografts; 22Rv1 xenograft,20 mg/kg
same,concentration of CCS1477 in plasma and tumor,22Rv1 mouse xenografts; 24-hours after the last dose,undetectable
same,"AR-FL, AR-V7 and C-MYC protein expression in tumors","22Rv1 mouse xenografts; after 7-days of treatment, all doses tested",reduced
same,plasma KLK3 concentrations,22Rv1 mouse xenografts; all doses,decrease
same,levels of CCS1477 in plasma or tumor,22Rv1 mouse xenografts; day 52,no detectable levels
same,tolerability,"22Rv1 mouse xenografts; mouse, in vivo",well tolerated with no change in body weight or condition of the animals
same,tumor growth,"22Rv1 mouse xenografts; oral, 10mg/kg QD, 20 mg/kg QD, 30 mg/kg QOD, vs vehicle",significantly (p=<0.001) impacted tumor growth
same,tumor growth inhibition after treatment stopped at 28-days,22Rv1 mouse xenografts; treatment stopped after 28-days,sustained until day 52
same,median time to 300% growth,"CP50c PDX; 20 mg/kg once-daily, vehicle 38",56 days
same,survival (time to 300% growth),CP50c PDX; oral 20 mg/kg QD vs vehicle,significantly (p=<0.001) prolonged survival
same,tumor growth,CP50c PDX; oral 20 mg/kg QD vs vehicle,significantly (p=0.02) reduced tumor growth
same,tumor growth compared to enzalutamide,LNCaP-Bic mouse,significantly (p=<0.001) reduced tumor growth
same,plasma KLK3,"patients with mCRPC; Patient 1, 50 mg BD 3-days-on-and-4 days-off",initial fall in plasma KLK3 which then stabilized
same,biopsy protein expression post-dose vs pre-dose (IHC),"patients with mCRPC; Patient 1, 50 mg BD, 4-hours post dose",reduction in AR-V7 and C-MYC protein expression
same,biopsy protein expression post-dose vs pre-dose (IHC),"patients with mCRPC; Patient 2, 25 mg BD, 3-hours post dose",reduction in C-MYC and Ki67 protein expression
I-BET151,"resistance, resistant vs parental",[2],> 100 fold
